Source: article PMC5091360 (Science Advances, 2016)

What was measured:
[1] = presence in the vitreous humor after topical application; assay type: in vivo; conditions: applied topically
[2] = tested on: IgD2-3 domains from human VEGFR-3; experiment: VEGF-C binding to recombinant VEGFR-3 IgD2-3; conditions: synthetic peptide added; FLISA, duplicate wells
[3] = tested on: human VEGFR-1; experiment: FLISA binding assay, NRP-2 to VEGFR-1; conditions: rat NRP-2; peptide 100 μg/ml; FLISA, duplicate wells
Summary of the method: (§1)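 Human VEGFR-1 extracellular domain coated at 200 ng per well in PBS overnight at 4°C, then blocked with Odyssey blocking buffer. Wells incubated with NRP-1 or NRP-2 in PBS with 10% (v/v) DMSO and 10% blocking buffer, with or without peptide (100 μg/ml). Bound NRP detected with goat anti-NRP-1 or anti-NRP-2 serum (1:100), then IRDye 680LT anti-goat, by infrared scanning. Duplicate wells; ANOVA with Tukey.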

[4] = tested on: human PDGFR-β; experiment: growth factor binding assay; conditions: PDGF-BB 20 ng/ml; peptide 100 μg/ml; FLISA, duplicate wells
Summary of the method: (§2)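 Human FGFR-1 or PDGFR-β coated at 200 ng per well in PBS overnight at 4°C and blocked. Wells incubated with human FGF-1 or PDGF-BB (each 20 ng/ml) in PBS with 10% (v/v) DMSO and 10% blocking buffer, with or without peptide (100 μg/ml). Bound ligand detected with goat antiserum (1:200), then IRDye 680LT anti-goat, by infrared fluorescence. Duplicate wells; ANOVA with Tukey.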

[5] = tested on: human FGFR-1; experiment: growth factor binding assay; conditions: FGF-1 20 ng/ml; peptide 100 μg/ml; FLISA, duplicate wells
Summary of the method: as §2

[6] = tested on: IgD2 domain from human VEGFR-3; experiment: VEGF-C binding to recombinant VEGFR-3 IgD2; conditions: synthetic peptide added; FLISA, duplicate wells
[7] = tested on: human VEGFR-1; experiment: FLISA binding assay, NRP-1 to VEGFR-1; conditions: human NRP-1; peptide 100 μg/ml; FLISA, duplicate wells
Summary of the method: as §1

[8] = solubility in Matrigel compared to aqueous media; assay type: physicochemical

- effect on NRP-2 interaction with VEGFR-1 [3]: not affected by peptide PCAIWF or WVCSGG
- effect on binding of PDGF-BB to PDGFR-β [4]: no effect
- effect on binding of basic human FGF to FGFR-1α [5]: no effect
- effect on NRP-1 interaction with VEGFR-1 [7]: not affected by peptide PCAIWF or WVCSGG
Substance: WVCSGG
- presence in the vitreous humor after topical application [1]: not found in the vitreous humor if applied topically to the retina
- inhibition of VEGF-C binding to IgD2-3 [2]: both prevented binding of VEGF-C to IgD2 and IgD2-3
- inhibition of VEGF-C binding to IgD2 [6]: both prevented binding of VEGF-C to IgD2 and IgD2-3
- solubility in Matrigel [8]: fairly soluble in Matrigel compared to aqueous media
